Measured values from ChEMBL document CHEMBL1255487, “Preclinical evaluation of the antifolate QN254, 5-chloro- N'6'-(2,5-dimethoxy-benzyl)-quinazoline-2,4,6-triamine, as an antimalarial drug candidate” (Antimicrob Agents Chemother, 2010).

How the values were obtained:
[1] = AUC in CD-1 mouse at 25 mg/kg, po; type: ADME, organism-based; design: dose 25 mg/kg, route oral; settings: plasma
How it was run: (§1)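 Mice dosed with 25 mg/kg p.o. as a 2.5 mg/ml suspension in 0.5% CMC, or with 5 mg/kg i.v. at 1 mg/ml in 10% NMP, 30% PEG 400 and 60% of 10% vitamin E-TPGS. Blood sampled at several time points. Plasma extracted with acidified acetonitrile (8:1) and quantified by LC-MS, LLOQ 12 ng/ml.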

[2] = Half life in CD-1 mouse at 5 mg/kg, iv; type: ADME, organism-based; design: dose 5 mg/kg, route intravenous; settings: in vivo; how it was run: as §1
[3] = test system: Plasmodium falciparum; assay: Antimalarial activity against pyrimethamine-resistant Plasmodium falciparum clinical isolate harboring S108N, N51I mutation in DHFR assessed as decrease in parasitaemia; type: functional, organism-based
How it was run: (§2)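 P. falciparum grown in RPMI 1640 with 10% (v/v) human serum, 25 mM bicarbonate, 2 mM glutamine, 25 mM HEPES, 5 nM para-aminobenzoic acid and 23 nM folic acid. Parasites exposed to a concentration series. Read-out is [3H]hypoxanthine incorporation into nucleic acid. IC50 taken from non-linear regression of the dose–response curve.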

[4] = Volume of distribution in Wistar rat at 5 mg/kg, iv; type: ADME, organism-based; design: dose 5 mg/kg, route intravenous; settings: in vivo
How it was run: (§3)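 Rats dosed with 25 mg/kg p.o. as a 2.5 mg/ml suspension in 0.5% CMC, or with 5 mg/kg i.v. at 1 mg/ml in 10% NMP, 30% PEG 400 and 60% of 10% vitamin E-TPGS. Plasma sampled over time, extracted with acidified acetonitrile (8:1) and quantified by LC-MS, LLOQ 12 ng/ml.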

[5] = Clearance in CD-1 mouse at 5 mg/kg, iv; type: ADME, organism-based; design: dose 5 mg/kg, route intravenous; settings: in vivo; how it was run: as §1
[6] = test system: Mus musculus; assay: Toxicity in NMRI mice (Mus musculus) infected with Plasmodium berghei ANKA at 3 times 100 mg/kg, perorally measured up to 30 days postinfection; type: organism-based; design: dose 100 mg/kg, route oral; settings: in vivo, po, 720 h
[7] = AUC in Wistar rat at 25 mg/kg, po; type: ADME, organism-based; design: dose 25 mg/kg, route oral; settings: plasma; how it was run: as §3
[8] = test system: Plasmodium berghei; assay: Antimalarial activity against Plasmodium berghei ANKA infected in NMRI mice (Mus musculus) assessed as reduction in parasitemia at 3 times 100 mg/kg, perorally measured on day 3 postinfection; type: functional; design: scale not given: the % may be the effect or the level left; settings: route oral
How it was run: (§4)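 P. berghei ANKA given intravenously to groups of 5 female NMRI mice (20–22 g): 0.2 ml of 1 × 10^8 parasitized erythrocytes/ml from a donor mouse. Oral dosing in 0.5% carboxymethyl cellulose. Parasitemia counted by microscopy. Activity is the control-minus-treated parasitemia difference, expressed as percent of untreated controls.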

[9] = test system: Mus musculus; assay: Toxicity in NMRI mice (Mus musculus) infected with Plasmodium berghei ANKA at 100 mg/kg, perorally administered as single dose measured up to 30 days postinfection; type: organism-based; design: dose 100 mg/kg, route oral; settings: in vivo, po, 720 h
[10] = test system: Plasmodium berghei; assay: Antimalarial activity against Plasmodium berghei ANKA infected in perorally dosed NMRI mice (Mus musculus) assessed as reduction in parasitemia administered as single dose measured on day 3 postinfection; type: functional; settings: po, 72 h
[11] = test system: Plasmodium berghei; assay: Antimalarial activity against Plasmodium berghei ANKA infected in NMRI mice (Mus musculus) assessed as reduction in parasitemia at 3 times 60 mg/kg, perorally measured on day 3 postinfection; type: functional; design: scale not given: the % may be the effect or the level left; settings: route oral; how it was run: as §4
[12] = test system: Plasmodium berghei; assay: Antimalarial activity against Plasmodium berghei ANKA infected in NMRI mice (Mus musculus) assessed as survival rate at 15 mg/kg, perorally administered as single dose; type: functional; settings: route oral
How it was run: (§5)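 Infection: 5 female NMRI mice (20–22 g) per group, inoculated intravenously with 0.2 ml of donor blood at 1 × 10^8 parasitized erythrocytes/ml. Oral administration in 0.5% carboxymethyl cellulose. Survival time recorded up to 30 days after infection and averaged per group.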

[13] = test system: Mus musculus; assay: Toxicity in NMRI mice (Mus musculus) infected with Plasmodium berghei ANKA at 15 mg/kg, perorally administered as single dose measured up to 30 days postinfection; type: organism-based; design: dose 15 mg/kg, route oral; settings: in vivo, po, 720 h
[14] = test system: Mus musculus; assay: Toxicity in NMRI mice (Mus musculus) infected with Plasmodium berghei ANKA at 60 mg/kg, perorally administered as single dose measured up to 30 days postinfection; type: organism-based; design: dose 60 mg/kg, route oral; settings: in vivo, po, 720 h
[15] = test system: Plasmodium falciparum; assay: Antimalarial activity against pyrimethamine-resistant Plasmodium falciparum clinical isolate harboring S108N, C59R mutation in DHFR assessed as decrease in parasitaemia; type: functional, organism-based; how it was run: as §2
[16] = test system: Mus musculus; assay: Toxicity in NMRI mice (Mus musculus) infected with Plasmodium berghei ANKA at 3 times 60 mg/kg, perorally measured up to 30 days postinfection; type: organism-based; design: dose 60 mg/kg, route oral; settings: in vivo, po, 720 h
[17] = Cmax in Wistar rat at 25 mg/kg, po; type: ADME, organism-based; design: dose 25 mg/kg, route oral; settings: in vivo; how it was run: as §3
[18] = AUC (0 to 24 hrs) in Wistar rat at 50 mg/kg, po; type: ADME, organism-based; design: time < 24 hr, dose 50 mg/kg, route oral; settings: plasma
[19] = test system: Plasmodium berghei; assay: Antimalarial activity against Plasmodium berghei ANKA infected in NMRI mice (Mus musculus) assessed as cure rate at 3 times 60 mg/kg, perorally measured on day 3 postinfection; type: functional; settings: route oral
How it was run: (§6)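 Female NMRI mice (20–22 g), 5 per group, infected intravenously with 0.2 ml of 1 × 10^8 parasitized erythrocytes/ml from a fresh donor mouse. Compound suspended in 0.5% carboxymethyl cellulose and given orally. Survival followed to day 30 post-infection; an animal was scored cured if it survived to day 30 without parasites.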

[20] = test system: Plasmodium berghei; assay: Antimalarial activity against Plasmodium berghei ANKA infected in NMRI mice (Mus musculus) assessed as cure rate at 10 mg/kg, perorally administered as single dose […]; type: functional; settings: route oral; how it was run: as §6
[21] = test system: Plasmodium berghei; assay: Antimalarial activity against Plasmodium berghei ANKA infected in NMRI mice (Mus musculus) assessed as survival rate at 30 mg/kg, perorally administered as single dose; type: functional; settings: route oral; how it was run: as §5
[22] = Oral bioavailability in Wistar rat at 25 mg/kg; type: ADME, organism-based; settings: in vivo; how it was run: as §3
[23] = test system: Plasmodium berghei; assay: Antimalarial activity against Plasmodium berghei ANKA infected in NMRI mice (Mus musculus) assessed as cure rate at 100 mg/kg, perorally administered as single dose measured on […]; type: functional; settings: route oral; how it was run: as §6
[24] = Binding affinity to wild type Plasmodium falciparum DHFR by competitive binding assay
[25] = test system: Mus musculus; assay: Toxicity in NMRI mice (Mus musculus) infected with Plasmodium berghei ANKA at 10 mg/kg, perorally administered as single dose measured up to 30 days postinfection; type: organism-based; design: dose 10 mg/kg, route oral; settings: in vivo, po, 720 h
[26] = AUC (0 to 24 hrs) in NMRI mouse at 26.5 mg/kg, po; settings: plasma
[27] = test system: Plasmodium berghei; assay: Antimalarial activity against Plasmodium berghei ANKA infected in NMRI mice (Mus musculus) assessed as reduction in parasitemia at 15 mg/kg, perorally administered as single dose measured on day 3 postinfection; type: functional; design: scale not given: the % may be the effect or the level left; settings: route oral; how it was run: as §4
[28] = Volume of distribution in CD-1 mouse at 5 mg/kg, iv; type: ADME, organism-based; design: dose 5 mg/kg, route intravenous; settings: in vivo; how it was run: as §1
[29] = test system: Plasmodium falciparum; assay: Antimalarial activity against pyrimethamine-resistant Plasmodium falciparum V1/S harboring S108N, N51I, C59R, I164L mutation in DHFR assessed as decrease in parasitaemia; type: functional, organism-based; settings: V1S

Structure (SMILES): COc1ccc(OC)c(CNc2ccc3nc(N)nc(N)c3c2Cl)c1
- AUC [1]: 44.6 µM·h
- half-life [2]: 48 min
- IC50 [3]: 4.48 nM
- Vd [4]: 4.7 L/kg
- clearance [5]: 51.1 mL/min/kg
- Activity [6]: 80%
- AUC [7]: 67.3 µM·h
- Activity [8]: >99.99%
- Activity [9]: 0%
- ED50 [10]: 7.2 mg/kg
- ED90 [10]: 12.4 mg/kg
- Activity [11]: >99.99%
- Survival [12]: 6 days
- Activity [13]: 0%
- Activity [14]: 0%
- IC50 [15]: 4.48 nM
- Activity [16]: 40%
- Cmax [17]: 2800 nM
- AUC(0-t) at 24 h [18]: 27600 ng·h/mL
- Activity [19]: 60%
- Activity [20]: 0%
- Survival [21]: 8.1 days
- bioavailability [22]: 63%
- Activity [23]: 50%
- Ki [24]: 0.39 nM
- Activity [25]: 0%
- AUC(0-t) at 24 h [26]: 17000 ng·h/mL
- Activity [27]: 73%
- Vd [28]: 2.85 L/kg
- IC50 [29]: 7.61 nM
